Test results reported in ChEMBL document CHEMBL4354843, “Structure-Based Design of a Potent and Selective Covalent Inhibitor for SRC Kinase That Targets a P-Loop Cysteine” (J Med Chem, 2020).
Calls of active or inactive are those of the source. No cut-off for these calls is given here.

Key:
[1] = molecular target: Dual specificity mitogen-activated protein kinase kinase; MEK1/2 (Homo sapiens) (UniProt P36507+Q02750); test: Inhibition of MEK1/2 in human HCC827 cells assessed as blocking of MEK1/2 pulldown at 1 uM in presence of TL13-68 incubated for 2 hrs by Western blot analysis; format: cell-based
In short: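 H1975 or HCC827 cells treated with 1 μM compound or DMSO for 2 h, rinsed twice in cold PBS, and lysed in M-PER with protease/phosphatase inhibitors. Lysate rocked overnight at 4 °C with 1 μM TL13-68, then streptavidin pulldown with five cold washes. Bound kinases detected by Western blot. Two independent experiments.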

[2] = tested on: Serine/threonine-protein kinase B-raf (Homo sapiens), P15056 [V600E]; test: Binding affinity to human partial length BRAF V600E mutant (S429 to E741 residues) expressed in mammalian expression system assessed as residual binding level at 1 uM by Kinomescan method relative to control
Serine/threonine-protein kinase B-raf (Homo sapiens), P15056 [V600E], sequence (P15056 whole entry V600E, the tested form may be a part): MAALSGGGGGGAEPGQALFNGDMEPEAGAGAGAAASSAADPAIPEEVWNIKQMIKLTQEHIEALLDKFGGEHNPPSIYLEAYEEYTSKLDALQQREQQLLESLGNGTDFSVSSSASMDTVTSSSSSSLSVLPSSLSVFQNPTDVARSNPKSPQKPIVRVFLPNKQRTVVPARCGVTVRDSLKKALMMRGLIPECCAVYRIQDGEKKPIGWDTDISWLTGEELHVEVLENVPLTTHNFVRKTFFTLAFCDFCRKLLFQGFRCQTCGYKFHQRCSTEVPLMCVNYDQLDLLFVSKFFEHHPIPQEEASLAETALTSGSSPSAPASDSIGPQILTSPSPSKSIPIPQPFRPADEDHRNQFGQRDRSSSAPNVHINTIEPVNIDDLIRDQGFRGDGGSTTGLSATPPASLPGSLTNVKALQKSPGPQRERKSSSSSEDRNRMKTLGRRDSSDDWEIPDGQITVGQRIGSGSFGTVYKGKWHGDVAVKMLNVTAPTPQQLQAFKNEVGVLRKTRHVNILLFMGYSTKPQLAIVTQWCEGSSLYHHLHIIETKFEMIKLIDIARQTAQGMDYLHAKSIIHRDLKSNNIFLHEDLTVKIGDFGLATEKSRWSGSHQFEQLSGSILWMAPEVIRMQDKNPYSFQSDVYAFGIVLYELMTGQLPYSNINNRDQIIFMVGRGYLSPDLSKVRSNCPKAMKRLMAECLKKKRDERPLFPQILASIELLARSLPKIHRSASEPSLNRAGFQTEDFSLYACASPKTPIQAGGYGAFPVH
In short: (§1)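 KinomeScan active site-directed competition binding panel (468 kinases), compound tested at 1 μM. Result expressed as remaining kinase signal versus DMSO control (percent of control).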

[3] = molecular target: Cyclin-dependent kinase 4 (Homo sapiens) (UniProt P11802); test: Binding affinity to wild-type human full length CDK4 (M1 to E303 residues) expressed in mammalian expression system assessed as residual binding level at 1 uM by Kinomescan method relative to control
Cyclin-dependent kinase 4 (Homo sapiens), sequence (P11802 whole entry, the tested form may be a part): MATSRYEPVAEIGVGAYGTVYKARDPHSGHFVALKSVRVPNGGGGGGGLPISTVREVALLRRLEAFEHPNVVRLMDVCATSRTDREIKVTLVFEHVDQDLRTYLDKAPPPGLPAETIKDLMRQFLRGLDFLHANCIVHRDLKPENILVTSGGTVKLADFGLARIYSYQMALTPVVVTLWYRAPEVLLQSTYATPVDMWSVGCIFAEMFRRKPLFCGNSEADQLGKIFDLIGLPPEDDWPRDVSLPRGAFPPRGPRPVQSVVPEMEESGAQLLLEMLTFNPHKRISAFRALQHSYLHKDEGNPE
In short: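 Active-site-directed KinomeScan competition binding panel covering 468 kinases, compound tested at 1 μM. Each readout is the kinase signal remaining with compound, expressed as a percentage of the DMSO control. […]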

[4] = tested on: Epidermal growth factor receptor (Homo sapiens), P00533 [G719C]; test: Binding affinity to human partial length EGFR G719C mutant (R669 to V1011 residues) expressed in bacterial expression system assessed as residual binding level at 1 uM by Kinomescan method relative to control; in short: as §1
[5] = molecular target: Ephrin type-A receptor 8 (Homo sapiens) (UniProt P29322); test: Binding affinity to wild-type human partial length EPHA8 (Q608 to C920 residues) expressed in bacterial expression system assessed as residual binding level at 1 uM by Kinomescan method relative to control
In short: (§2)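 Active-site-directed competition binding panel of 468 kinases (KinomeScan), compound at 1 μM. The read-out is kinase remaining bound, given as a percentage of the DMSO control. […]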

[6] = molecular target: Ephrin type-B receptor 4 (Homo sapiens) (UniProt P54760); test: Binding affinity to wild-type human partial length EPHB4 (H585 to G892 residues) expressed in bacterial expression system assessed as residual binding level at 1 uM by Kinomescan method relative to control
[7] = molecular target: Ephrin type-B receptor 6 (Homo sapiens) (UniProt O15197); test: Binding affinity to wild-type human partial length EPHB6 (Q634 to P948 residues) expressed in mammalian expression system assessed as residual binding level at 1 uM by Kinomescan method relative to control; in short: as §2
[8] = molecular target: Tyrosine-protein kinase Fes/Fps (Homo sapiens) (UniProt P07332); test: Binding affinity to wild-type human partial length FES (I527 to R822 residues) expressed in bacterial expression system assessed as residual binding level at 1 uM by Kinomescan method relative to control
[9] = molecular target: Fibroblast growth factor receptor 4 (Homo sapiens) (UniProt P22455); test: Binding affinity to wild-type human partial length FGFR4 (G402 to E713 residues) expressed in bacterial expression system assessed as residual binding level at 1 uM by Kinomescan method relative to control
Fibroblast growth factor receptor 4 (Homo sapiens), sequence (P22455 22-802 limits assumed): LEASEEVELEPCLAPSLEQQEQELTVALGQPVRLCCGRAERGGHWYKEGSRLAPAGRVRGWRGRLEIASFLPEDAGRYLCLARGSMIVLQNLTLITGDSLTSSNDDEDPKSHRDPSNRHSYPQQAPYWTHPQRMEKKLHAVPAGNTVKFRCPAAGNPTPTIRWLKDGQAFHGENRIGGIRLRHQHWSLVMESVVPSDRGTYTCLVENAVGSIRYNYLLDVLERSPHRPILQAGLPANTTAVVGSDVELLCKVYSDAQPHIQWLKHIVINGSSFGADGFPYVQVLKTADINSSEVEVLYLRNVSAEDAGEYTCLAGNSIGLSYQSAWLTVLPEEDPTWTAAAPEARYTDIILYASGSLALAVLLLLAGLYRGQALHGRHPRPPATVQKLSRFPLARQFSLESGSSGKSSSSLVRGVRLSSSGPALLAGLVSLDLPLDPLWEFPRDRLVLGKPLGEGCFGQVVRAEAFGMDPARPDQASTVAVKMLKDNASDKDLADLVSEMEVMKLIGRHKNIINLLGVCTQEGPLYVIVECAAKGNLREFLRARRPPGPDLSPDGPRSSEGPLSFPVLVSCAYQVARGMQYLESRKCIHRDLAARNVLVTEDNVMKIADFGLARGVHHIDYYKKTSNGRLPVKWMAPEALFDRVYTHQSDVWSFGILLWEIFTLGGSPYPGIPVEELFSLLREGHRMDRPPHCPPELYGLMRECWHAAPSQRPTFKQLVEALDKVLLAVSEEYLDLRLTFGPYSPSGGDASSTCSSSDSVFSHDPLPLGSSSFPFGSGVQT

[10] = tested on: Mast/stem cell growth factor receptor Kit (Homo sapiens), P10721 [UNDEFINED MUTATION]; test: Binding affinity to human partial length KIT V559D/V654 double mutant (Y545 to D952 residues) expressed in bacterial expression system assessed as residual binding level at 1 uM by Kinomescan method relative to control; in short: as §1
[11] = molecular target: Serine/threonine-protein kinase LATS1 (Homo sapiens) (UniProt O95835); test: Binding affinity to wild-type human partial length LATS1 (Q678 to V1130 residues) expressed in bacterial expression system assessed as residual binding level at 1 uM by Kinomescan method relative to control
Serine/threonine-protein kinase LATS1 (Homo sapiens), sequence (O95835 whole entry, the tested form may be a part): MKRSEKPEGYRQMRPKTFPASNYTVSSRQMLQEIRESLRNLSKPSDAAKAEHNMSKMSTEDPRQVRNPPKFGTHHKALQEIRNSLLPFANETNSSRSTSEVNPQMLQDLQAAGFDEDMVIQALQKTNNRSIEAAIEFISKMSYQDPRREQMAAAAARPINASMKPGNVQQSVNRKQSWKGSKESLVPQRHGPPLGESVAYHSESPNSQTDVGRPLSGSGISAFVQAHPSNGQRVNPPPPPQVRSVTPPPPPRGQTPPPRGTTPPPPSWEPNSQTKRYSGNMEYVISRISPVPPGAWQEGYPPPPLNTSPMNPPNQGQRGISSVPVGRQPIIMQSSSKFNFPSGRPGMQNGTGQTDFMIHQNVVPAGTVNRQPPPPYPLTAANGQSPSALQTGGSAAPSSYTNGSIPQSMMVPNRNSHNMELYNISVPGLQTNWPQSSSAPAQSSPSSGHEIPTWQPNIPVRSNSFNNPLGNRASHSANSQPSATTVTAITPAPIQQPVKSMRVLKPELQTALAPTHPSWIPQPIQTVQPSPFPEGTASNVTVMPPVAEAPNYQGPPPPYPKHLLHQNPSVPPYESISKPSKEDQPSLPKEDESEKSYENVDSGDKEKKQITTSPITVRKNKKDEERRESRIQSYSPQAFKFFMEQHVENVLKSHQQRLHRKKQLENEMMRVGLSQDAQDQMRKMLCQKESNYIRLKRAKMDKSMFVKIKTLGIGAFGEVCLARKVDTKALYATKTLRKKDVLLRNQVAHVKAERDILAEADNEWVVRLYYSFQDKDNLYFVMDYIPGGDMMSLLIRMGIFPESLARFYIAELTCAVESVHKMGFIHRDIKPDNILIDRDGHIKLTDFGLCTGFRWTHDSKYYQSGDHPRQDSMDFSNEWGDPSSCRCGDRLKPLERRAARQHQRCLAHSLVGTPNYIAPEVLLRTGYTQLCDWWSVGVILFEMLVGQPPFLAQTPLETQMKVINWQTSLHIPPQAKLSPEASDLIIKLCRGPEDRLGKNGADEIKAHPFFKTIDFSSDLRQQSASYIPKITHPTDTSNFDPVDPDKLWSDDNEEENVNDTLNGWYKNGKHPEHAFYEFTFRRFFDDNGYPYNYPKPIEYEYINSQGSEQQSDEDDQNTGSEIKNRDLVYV

[12] = molecular target: Mitogen-activated protein kinase kinase kinase kinase 4 (Homo sapiens) (UniProt O95819); test: Binding affinity to wild-type human partial length MAP4K4 (M1 to R310 residues) expressed in bacterial expression system assessed as residual binding level at 1 uM by Kinomescan method relative to control
[13] = molecular target: Dual specificity mitogen-activated protein kinase kinase 2 (Homo sapiens) (UniProt P36507); test: Binding affinity to wild-type human full length MEK2 (M1 to V400 residues) expressed in mammalian expression system assessed as residual binding level at 1 uM by Kinomescan method relative to control
Dual specificity mitogen-activated protein kinase kinase 2 (Homo sapiens), sequence (P36507 whole entry, the tested form may be a part): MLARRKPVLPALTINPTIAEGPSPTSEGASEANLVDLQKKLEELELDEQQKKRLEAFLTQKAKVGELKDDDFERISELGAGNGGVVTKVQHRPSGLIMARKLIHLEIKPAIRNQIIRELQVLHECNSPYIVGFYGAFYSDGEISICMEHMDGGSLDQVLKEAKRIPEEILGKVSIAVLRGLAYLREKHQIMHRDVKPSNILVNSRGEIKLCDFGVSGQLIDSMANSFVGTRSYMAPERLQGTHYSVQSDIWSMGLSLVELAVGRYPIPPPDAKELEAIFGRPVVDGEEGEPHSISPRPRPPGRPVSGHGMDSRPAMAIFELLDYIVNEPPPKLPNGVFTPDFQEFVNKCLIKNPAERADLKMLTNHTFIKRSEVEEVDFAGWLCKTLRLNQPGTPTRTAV
In short: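 KinomeScan, an active site-directed competition binding panel of 468 kinases. The test compound was at 1 μM. The readout is remaining kinase binding as a percentage of the DMSO control. Scores above 35% were treated as weak binding and not listed.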

[14] = molecular target: Mitogen-activated protein kinase kinase kinase 9 (Homo sapiens) (UniProt P80192); test: Binding affinity to wild-type human partial length MLK1 (V88 to W426 residues) expressed in bacterial expression system assessed as residual binding level at 1 uM by Kinomescan method relative to control
[15] = molecular target: Serine/threonine-protein kinase 26 (Homo sapiens) (UniProt Q9P289); test: Binding affinity to wild-type human full length MST4 (M1 to P416 residues) expressed in mammalian expression system assessed as residual binding level at 1 uM by Kinomescan method relative to control
Serine/threonine-protein kinase 26 (Homo sapiens), sequence (Q9P289 2-416 limits assumed): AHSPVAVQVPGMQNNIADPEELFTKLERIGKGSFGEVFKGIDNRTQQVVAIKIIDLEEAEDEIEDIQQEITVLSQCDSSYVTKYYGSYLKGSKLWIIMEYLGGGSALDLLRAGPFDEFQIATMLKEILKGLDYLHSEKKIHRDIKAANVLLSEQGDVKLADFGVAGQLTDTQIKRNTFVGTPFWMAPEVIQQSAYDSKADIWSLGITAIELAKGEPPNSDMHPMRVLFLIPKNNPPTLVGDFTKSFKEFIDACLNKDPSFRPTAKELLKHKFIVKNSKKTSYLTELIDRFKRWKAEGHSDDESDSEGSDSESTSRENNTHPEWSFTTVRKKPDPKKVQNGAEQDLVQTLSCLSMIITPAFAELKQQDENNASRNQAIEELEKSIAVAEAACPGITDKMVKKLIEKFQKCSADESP
In short: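 Active-site-directed competition binding panel (KinomeScan) covering 468 kinases. Test agent was screened at 1 μM. The read-out is the remaining kinase signal expressed relative to a DMSO control. Scores above 35%, taken as weak binding, were not reported.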

[16] = molecular target: Serine/threonine-protein kinase 38-like (Homo sapiens) (UniProt Q9Y2H1); test: Binding affinity to wild-type human partial length NDR2 (N34 to E447 residues) expressed in bacterial expression system assessed as residual binding level at 1 uM by Kinomescan method relative to control; in short: as §2
Serine/threonine-protein kinase 38-like (Homo sapiens), sequence (Q9Y2H1 2-464 limits assumed): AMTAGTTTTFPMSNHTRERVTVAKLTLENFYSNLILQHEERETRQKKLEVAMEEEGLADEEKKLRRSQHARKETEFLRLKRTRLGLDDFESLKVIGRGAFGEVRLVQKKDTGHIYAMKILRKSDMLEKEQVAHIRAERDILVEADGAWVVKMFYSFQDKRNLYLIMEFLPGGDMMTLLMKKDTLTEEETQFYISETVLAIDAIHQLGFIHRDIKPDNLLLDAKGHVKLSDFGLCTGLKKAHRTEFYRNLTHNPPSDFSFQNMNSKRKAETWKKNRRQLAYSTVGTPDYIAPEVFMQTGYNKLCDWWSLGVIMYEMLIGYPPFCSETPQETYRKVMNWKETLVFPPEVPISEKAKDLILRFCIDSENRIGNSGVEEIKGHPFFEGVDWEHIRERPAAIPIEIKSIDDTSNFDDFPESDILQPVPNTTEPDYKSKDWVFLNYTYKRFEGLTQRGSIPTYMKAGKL

[17] = molecular target: Serine/threonine-protein kinase D2 (Homo sapiens) (UniProt Q9BZL6); test: Binding affinity to wild-type human partial length PRKD2 (A519 to E838 residues) expressed in bacterial expression system assessed as residual binding level at 1 uM by Kinomescan method relative to control; in short: as §2
[18] = molecular target: Ribosomal protein S6 kinase alpha-2 (Homo sapiens) (UniProt Q15349); test: Binding affinity to wild-type human partial length N- terminal RSK3 kinase domain 1 (M1 to Q385 residues) expressed in bacterial expression system assessed as residual binding level at 1 uM by Kinomescan method relative to control
Ribosomal protein S6 kinase alpha-2 (Homo sapiens), sequence (Q15349 whole entry, the tested form may be a part): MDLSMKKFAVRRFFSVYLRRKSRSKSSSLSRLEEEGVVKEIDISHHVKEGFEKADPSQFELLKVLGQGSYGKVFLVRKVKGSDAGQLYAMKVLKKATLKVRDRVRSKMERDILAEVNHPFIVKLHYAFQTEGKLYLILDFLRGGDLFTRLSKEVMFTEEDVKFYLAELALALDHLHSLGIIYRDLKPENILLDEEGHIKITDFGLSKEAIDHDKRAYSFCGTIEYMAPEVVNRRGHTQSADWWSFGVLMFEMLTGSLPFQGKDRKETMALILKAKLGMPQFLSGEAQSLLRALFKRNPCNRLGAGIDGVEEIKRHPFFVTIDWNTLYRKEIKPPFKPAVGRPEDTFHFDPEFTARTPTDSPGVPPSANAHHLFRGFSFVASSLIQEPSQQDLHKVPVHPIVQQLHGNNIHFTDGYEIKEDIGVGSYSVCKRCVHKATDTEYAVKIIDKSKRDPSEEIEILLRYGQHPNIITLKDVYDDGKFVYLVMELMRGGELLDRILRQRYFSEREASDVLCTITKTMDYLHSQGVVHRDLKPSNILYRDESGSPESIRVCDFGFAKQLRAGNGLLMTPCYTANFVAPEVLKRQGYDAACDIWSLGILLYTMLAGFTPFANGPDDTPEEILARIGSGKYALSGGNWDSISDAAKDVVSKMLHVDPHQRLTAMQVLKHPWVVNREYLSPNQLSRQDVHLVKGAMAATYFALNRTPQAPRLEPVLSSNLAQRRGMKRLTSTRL

[19] = molecular target: Serine/threonine-protein kinase SBK1 (Homo sapiens) (UniProt Q52WX2); test: Binding affinity to wild-type human partial length SBK1 (P23 to P348 residues) expressed in mammalian expression system assessed as residual binding level at 1 uM by Kinomescan method relative to control

Structure (SMILES): C=CC(=O)Nc1ccccc1Nc1nc(Nc2ccc(N3CCN(C)CC3)cc2)ncc1C(=O)Nc1c(C)cccc1Cl
- inhibition [1]: inactive
- Activity [2]: 100%
- Activity [3]: 97%
- Activity [4]: 100%
- Activity [5]: 1%
- Activity [6]: 100%
- Activity [7]: 6%
- Activity [8]: 100%
- Activity [9]: 100%
- Activity [10]: 100%
- Activity [11]: 100%
- Activity [12]: 100%
- Activity [13]: 93%
- Activity [14]: 100%
- Activity [15]: 85%
- Activity [16]: 93%
- Activity [17]: 99%
- Activity [18]: 100%
- Activity [19]: 100%
